These results are taken from ChEMBL document CHEMBL3414458, “Discovery of novel 2,5-dioxoimidazolidine-based P2X(7) receptor antagonists as constrained analogues of KN62” (J Med Chem, 2015).

Test [1] has as its target T1, P2X purinoceptor 7 (Homo sapiens) (UniProt Q99572).
T1 sequence (whole entry): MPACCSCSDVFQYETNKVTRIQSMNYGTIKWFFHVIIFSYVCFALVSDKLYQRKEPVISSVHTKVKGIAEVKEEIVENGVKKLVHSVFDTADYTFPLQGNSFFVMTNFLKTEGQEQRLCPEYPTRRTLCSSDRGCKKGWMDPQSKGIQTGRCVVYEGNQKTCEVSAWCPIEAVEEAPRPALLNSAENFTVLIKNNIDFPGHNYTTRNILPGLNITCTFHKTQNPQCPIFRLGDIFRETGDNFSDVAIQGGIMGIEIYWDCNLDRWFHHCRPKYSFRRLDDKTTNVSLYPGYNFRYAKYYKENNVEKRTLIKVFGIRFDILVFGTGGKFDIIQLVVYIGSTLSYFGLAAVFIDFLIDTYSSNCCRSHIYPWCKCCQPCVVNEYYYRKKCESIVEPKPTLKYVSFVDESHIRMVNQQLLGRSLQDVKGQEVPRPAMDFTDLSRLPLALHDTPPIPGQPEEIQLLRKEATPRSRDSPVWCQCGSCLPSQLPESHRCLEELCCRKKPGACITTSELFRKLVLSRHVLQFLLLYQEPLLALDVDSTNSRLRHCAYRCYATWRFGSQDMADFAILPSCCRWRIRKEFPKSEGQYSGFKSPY
The experiment in a line: Antagonist activity at P2X7 receptor in LPS/IFN-gamma-differentiated human THP1 cells assessed as inhibition of BzATP-induced IL-1beta release at 1 uM preincubated for 30 mins followed by BzATP induction measured after 30 mins by ELISA relative to control. The conditions noted are these: THP-1. The class given is cell-based. In a few lines: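 LPS-primed THP-1 human monocytes were stimulated with BzATP, and IL-1β release was measured by ELISA. Test compound was given at a single concentration of 1 µM, and results are expressed as percent inhibition of BzATP-induced IL-1β release.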

In test [2] the target is T2, P2X purinoceptor 3 (Homo sapiens) (UniProt P56373).
T2 sequence (whole entry): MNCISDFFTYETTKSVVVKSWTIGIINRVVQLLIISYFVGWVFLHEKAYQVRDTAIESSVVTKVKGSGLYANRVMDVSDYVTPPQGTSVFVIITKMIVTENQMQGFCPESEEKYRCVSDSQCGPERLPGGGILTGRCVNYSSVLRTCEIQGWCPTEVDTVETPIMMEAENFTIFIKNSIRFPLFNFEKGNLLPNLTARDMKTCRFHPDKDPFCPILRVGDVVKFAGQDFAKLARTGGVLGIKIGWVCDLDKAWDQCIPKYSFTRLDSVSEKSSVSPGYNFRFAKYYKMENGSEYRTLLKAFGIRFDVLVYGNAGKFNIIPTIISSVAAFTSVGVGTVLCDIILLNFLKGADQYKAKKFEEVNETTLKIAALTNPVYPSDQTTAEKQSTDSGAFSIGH
Description: Antagonist activity at recombinant human P2X3 receptor overexpressed in Xenopus oocytes assessed as inhibition of ATP-induced ion current at 10 uM preincubated for 20 mins followed by ATP induction by two-electrode voltage clamping method relative to control. The class given is cell-based. In short, it runs like this: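 Xenopus oocytes were microinjected with capped cRNA for human P2X3. Two-electrode voltage clamp recorded ion current evoked by 2 µM ATP. Test compound at 10 µM was scored as percent reduction of the ATP-induced current.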

The target in test [3] is T3, P2X purinoceptor 7 (Mus musculus) (UniProt Q9Z1M0).
T3 sequence (whole entry): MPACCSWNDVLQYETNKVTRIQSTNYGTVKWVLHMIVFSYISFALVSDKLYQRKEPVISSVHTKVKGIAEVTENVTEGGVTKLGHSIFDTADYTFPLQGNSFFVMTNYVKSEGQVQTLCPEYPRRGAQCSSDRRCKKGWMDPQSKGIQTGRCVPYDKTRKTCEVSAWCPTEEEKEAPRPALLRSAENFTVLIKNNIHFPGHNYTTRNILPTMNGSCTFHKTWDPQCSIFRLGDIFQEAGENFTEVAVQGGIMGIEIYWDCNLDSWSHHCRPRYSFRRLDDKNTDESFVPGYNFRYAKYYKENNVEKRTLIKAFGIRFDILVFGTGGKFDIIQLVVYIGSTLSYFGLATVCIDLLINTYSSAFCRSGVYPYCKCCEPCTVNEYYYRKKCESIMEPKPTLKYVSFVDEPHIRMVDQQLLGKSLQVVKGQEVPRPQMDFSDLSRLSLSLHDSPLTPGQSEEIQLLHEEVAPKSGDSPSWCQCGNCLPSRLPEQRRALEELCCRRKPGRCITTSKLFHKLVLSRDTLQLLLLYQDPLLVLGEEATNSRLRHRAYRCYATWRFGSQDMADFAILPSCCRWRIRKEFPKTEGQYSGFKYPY
The experiment in a line: Antagonist activity at P2X7 receptor in LPS-primed mouse J774.A1 cells assessed as inhibition of ATP-induced IL-1beta release after 30 mins by ELISA. The class given is cell-based. In a few lines:
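J774.A1 mouse cells stimulated with 5 mM ATP; IL-1β release measured, with IC50 taken from concentration-response data.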

In test [4] the target is T4, P2X purinoceptor 7 (Rattus norvegicus) (UniProt Q64663).
T4 sequence (whole entry): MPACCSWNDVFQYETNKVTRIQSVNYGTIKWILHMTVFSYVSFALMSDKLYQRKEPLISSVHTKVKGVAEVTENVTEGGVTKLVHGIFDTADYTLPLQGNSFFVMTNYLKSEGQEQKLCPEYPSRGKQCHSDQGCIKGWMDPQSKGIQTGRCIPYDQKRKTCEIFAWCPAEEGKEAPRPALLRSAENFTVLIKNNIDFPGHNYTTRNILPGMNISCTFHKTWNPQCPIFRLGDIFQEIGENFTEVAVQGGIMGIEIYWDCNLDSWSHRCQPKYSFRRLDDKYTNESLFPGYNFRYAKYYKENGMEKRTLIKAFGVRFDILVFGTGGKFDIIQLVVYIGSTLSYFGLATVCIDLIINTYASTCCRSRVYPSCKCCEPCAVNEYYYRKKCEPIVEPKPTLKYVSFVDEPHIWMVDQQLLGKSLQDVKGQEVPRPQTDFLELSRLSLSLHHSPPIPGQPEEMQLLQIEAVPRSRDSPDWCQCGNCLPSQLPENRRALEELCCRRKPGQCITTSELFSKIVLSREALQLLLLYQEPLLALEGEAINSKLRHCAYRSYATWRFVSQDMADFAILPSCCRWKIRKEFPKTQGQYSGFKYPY
The experiment in a line: Antagonist activity at P2X7 receptor in neuropathic rat dorsal horn assessed as inhibition of long term potentiation-induced neropathic pain at 20 uM relative to control. The conditions noted are these: Dorsal horn of spinal cord. In a few lines: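 Ex vivo spinal cord preparation: LTP-induced pain signalling recorded in the dorsal horn of neuropathic rats. Pregabalin served as the positive control.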

The subject of test [5] is Mus musculus. The experiment in a line: Antiarthritic activity in CII-induced DBA/1J mouse arthritic model assessed as decrease in periarticular erosion at 50 mg/kg, ip measured 10 days post second CII booster by Hematoxylin and eosin staining relative to CII-treated control. It counts as functional, organism-based. More on the design: dose 50 mg/kg. In a few lines:
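Mouse type II collagen-induced arthritis; 50 mg/kg dosed by injection. Ankle histology was scored as cumulative arthritis injury scores against the vehicle-treated CII group.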

Test [6] has as its system Mus musculus. The experiment in a line: Downregulation of COX-2 expression in ankle tissue of CII-induced DBA/1J mouse arthritic model at 25 to 50 mg/kg, ip measured 10 days post second CII booster by immunoblot analysis. The class given is functional, organism-based.

Molecules are shown by their SMILES. Activity calls are given as the source filed them. The calls are words filed in the database; no cut-off is given here.

On to `O=C1NC(=O)N(C2CCN(C(=O)c3ccc(Cl)c(C(F)(F)F)c3)CC2)C1Cc1ccc(OS(=O)(=O)c2cccc3cnccc23)cc1` (racemic), for which the inhibition in test [1] was greater than 95%; in test [2], 5.05%; in test [3] it was “Dose-dependent effect”; in test [4], 76%. Also, the outcome in the test with Mus musculus [5] and in the test with Mus musculus [6] was Active.
